{
  "source": "ChEMBL document CHEMBL4680165",
  "about": "“β-Lactams with antiproliferative and antiapoptotic activity in breast and chemoresistant colon cancer cells” (Eur J Med Chem, 2020)",
  "key": {"HT-29 [1]": {"tested_on": "HT-29", "test": "Antiangiogenic activity in human HT29 cells assessed as reduction in VEGF secretion at 5 uM after 24 hrs by ELISA", "format": "functional, cell-based", "outline": "(§1)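 HT-29 cells at 5 x 10^4 per well, cultured 24 h and then exposed to 5 µM compound. Conditioned medium collected on ice and stored at -80 °C. Cytokines and angiogenic, vascular-injury and chemokine factors measured by multiplex panels with overnight supernatant incubation (Angiogenesis Panel 1 and Vascular Injury Panel 2 same day). Medium undiluted except 1:4 for Vascular Injury Panel 2. Secretion normalised to lysate protein by BCA.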"}, "MCF7": {"tested_on": "MCF7", "test": "Antiproliferative activity against human MCF7 cells assessed as reduction in cell viability after 72 hrs by alamar blue assay", "format": "functional, cell-based", "details": "MCF7, 72 h", "outline": "(§2)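 Cells seeded at 5 x 10^3/well (MCF-7) or 1 x 10^4/well (HT-29, HEK-293T) and treated after 24 h with serial dilutions (0.001-100 µM) in 1% v/v ethanol vehicle. Alamar Blue 10% v/v added at 72 h, then 3-5 h at 37 °C in the dark; fluorescence ex 530/em 590 nm. Viability relative to vehicle; IC50 from dose-response curves; mean of three experiments in triplicate.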"}, "Bos taurus": {"species_on_record": "Bos taurus", "test": "Inhibition of bovine brain tubulin polymerization at 10 uM measured at 30 sec interval for 30 mins in presence of GTP by turbidimetry-based spectrophotometric method"}, "HT-29 [2]": {"tested_on": "HT-29", "test": "Antiangiogenic activity in human HT29 cells assessed as reduction in IL-1beta secretion at 5 uM after 24 hrs by ELISA", "format": "functional, cell-based", "outline": "as §1"}, "HT-29 [3]": {"tested_on": "HT-29", "test": "Antiangiogenic activity in human HT-29 cells assessed as increase in IL-1RA secretion at 5 uM after 24 hrs by ELISA", "format": "functional, cell-based", "outline": "as §1"}, "HT-29 [4]": {"tested_on": "HT-29", "test": "Potency index, ratio of CA-4 IC50 to test compound IC50 for human HT-29 cells", "format": "functional"}, "HT-29 [5]": {"tested_on": "HT-29", "test": "Antiproliferative activity against human HT-29 cells assessed as reduction in cell viability after 72 hrs by alamar blue assay", "format": "functional, cell-based", "details": "HT-29, 72 h", "outline": "as §2"}, "HT-29 [6]": {"tested_on": "HT-29", "test": "Antiangiogenic activity in human HT29 cells assessed as reduction in IL-1alpha secretion at 5 uM after 24 hrs by ELISA", "format": "functional, cell-based", "outline": "as §1"}, "[7]": {"test": "Selectivity index, ratio of IC50 for human MCF7 cells to IC50 for human HT-29 cells assessed as reduction in cell viability after 72 hrs by alamar blue assay", "format": "functional"}},
  "note": "Activity calls are given as the source filed them. No cut-off for these calls is given here.",
  "data": [
    {"smiles": "COc1ccc([C@H]2[C@H](O)C(=O)N2c2cc(OC)c(OC)c(OC)c2)cc1C", "values": [
      {"measurement": "Activity", "setting": "HT-29 [1]", "value": "inactive"},
      {"measurement": "IC50", "setting": "MCF7", "value": 5, "unit": "nM"},
      {"measurement": "inhibition", "setting": "Bos taurus", "value": "Active"},
      {"measurement": "Activity", "setting": "HT-29 [2]", "value": "inactive"},
      {"measurement": "Activity", "setting": "HT-29 [3]", "value": "Active"},
      {"measurement": "Ratio IC50", "setting": "HT-29 [4]", "value": 600},
      {"measurement": "IC50", "setting": "HT-29 [5]", "value": 7, "unit": "nM"},
      {"measurement": "Activity", "setting": "HT-29 [6]", "value": "inactive"},
      {"measurement": "Ratio IC50", "setting": "[7]", "value": 0.71}
    ]}
  ]
}
